Data on one molecule can be found in ChEMBL document CHEMBL4024792, “(N-Hydroxycarbonylbenylamino)quinolines as Selective Histone Deacetylase 6 Inhibitors Suppress Growth of Multiple Myeloma in Vitro and in Vivo” (J Med Chem, 2018).

SMILES strings stand for the structures. Calls of active or inactive are those of the source. The rule behind the calls is not given here.

For data set [1], the system named is U-266. The data set is described as follows: Induction of apoptosis in human U266 cells at 5 uM after 24 hrs by Annexin V/propidium iodide staining based flow cytometry. Format: functional, cell-based. In general terms: A flow cytometer gives signals particle by particle.
Data set [2] can be described thus: Intrinsic clearance in human hepatocytes at 10 uM by LC-MS/MS analysis. The following applies: read-out: CLH. Format: ADME, cell-based, Hepatocyte. In a few lines:
(§1)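 Cryopreserved hepatocytes (Sprague-Dawley rat, beagle dog, human) incubated with compound at 10 µM, 37 °C, for up to 4 h. About 0.5×10^6 cells/well for rat and dog, 0.24×10^6 for human.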

Data set [3] relates to RPMI-8226. The data set is described as follows: Cell cycle arrest in human RPMI8226 cells assessed as accumulation at sub-G1 phase at 5 uM after 24 hrs in presence of bortezomib by propidium iodide staining based flow cytometry (reference value: 12.25%). Format: functional.
Data set [4] deals with U-266. As to the kind of experiment: Cell cycle arrest in human U266 cells assessed as accumulation at G0/G1 phase at 5 uM after 24 hrs by propidium iodide staining based flow cytometry (reference value: 40.29%). The class given is functional.
For data set [5], the system named is RPMI-8226. The data set is described as follows: Cell cycle arrest in human RPMI8226 cells assessed as accumulation at S phase at 5 uM after 24 hrs by propidium iodide staining based flow cytometry (reference value: 19.53%). The class given is functional.
Data set [6] relates to RPMI-8226. As to the kind of experiment: Cell cycle arrest in human RPMI8226 cells assessed as accumulation at G2/M phase at 5 uM after 24 hrs by propidium iodide staining based flow cytometry (reference value: 23.94%). Format: functional.
For data set [7], the system named is U-266. The data set is described as follows: Cell cycle arrest in human U266 cells assessed as accumulation at sub-G1 phase at 5 uM after 24 hrs in presence of bortezomib by propidium iodide staining based flow cytometry (reference value: 10.76%). Format: functional.
The test system of data set [8] is Mus musculus. The data set is described as follows: Toxicity in nude mouse xenografted with human RPMI8226 cells assessed as change in body weight at 30 mg/kg, iv or ip administered for 5 days followed by 2 days off for 35 days cotreated with bortezomib. Format: organism-based. The following applies: in vivo. In a few lines:
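Male 8-week nude mice implanted sc with 1×10^7 RPMI 8226 cells, randomized at ~200 mm3 (n = 8). […] Vehicle: 0.5% EtOH/0.5% Cremophor in 5% dextran.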
In general terms: Xenograft models place foreign cells or tissue in a host animal.

A short description of data set [9]: Half life in human hepatocytes at 10 uM by LC-MS/MS analysis. The class given is ADME, cell-based, Hepatocyte. In a few lines: (§2)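 Substrate depletion in cryopreserved hepatocytes (male SD rat, male beagle dog, human). Compound at 10 µM incubated at 37 °C for up to 4 h. Cell density approximately 0.5 × 10^6 hepatocytes/well for rat and dog, 0.24 × 10^6/well for human. Half-life and CLint derived from depletion; % remaining at 60 min also reported.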

Data set [10] concerns U-266. As to the kind of experiment: Cell cycle arrest in human U266 cells assessed as accumulation at S phase at 5 uM after 24 hrs by propidium iodide staining based flow cytometry (reference value: 14.05%). The class given is functional.
The test system of data set [11] is Salmonella typhimurium. The data set is described as follows: Mutagenicity in Salmonella typhimurium TA98 assessed as increase in number of revertant colonies at 3 to 3000 ug/plate in presence of S9 fraction by Ames test. Format: toxicity. The following applies: salmonella enterica subsp. enterica serovar typhimurium. In a few lines: (§3)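 Ames test, TA98 and TA100. Overnight broth cultures preincubated 20 min at 35-37 °C with compound (DMSO stock) plus Aroclor 1254-induced rat liver S9 mix or PBS, then plated in top agar with 0.05 mM histidine/biotin. Final 3-3000 µg/plate; revertants counted after 72 h at 37 °C. ≥3-fold over vehicle = mutagenic; ≤50% = cytotoxic.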
Background: The Ames test detects mutagens through reverse mutation in bacteria.

The test system of the next data set is NCI-H929. The data set is described as follows: Cell cycle arrest in human NCI-H929 cells assessed as accumulation at G2/M phase at 5 uM after 24 hrs in presence of bortezomib by propidium iodide staining based flow cytometry (reference value: 31.63%). Format: functional.
Data set [12] concerns U-266. The data set is described as follows: Cell cycle arrest in human U266 cells assessed as accumulation at G0/G1 phase at 5 uM after 24 hrs in presence of bortezomib by propidium iodide staining based flow cytometry (reference value: 40.29%). Format: functional.
Data set [13] is described as follows: Stability in beagle dog hepatocytes assessed as parent compound remaining at 10 uM after 60 mins by LC-MS/MS analysis. The class given is ADME, cell-based, Canis lupus familiaris, Hepatocyte. To be noted: read-out: Stability. In a few lines: as §1
Data set [14] relates to RPMI-8226. As to the kind of experiment: Antitumor activity against human RPMI8226 cells xenografted in nude mouse assessed as tumor growth inhibition at 30 mg/kg, iv or ip administered for 5 days followed by 2 days off for 35 days relative to control. Format: functional. To be noted: read-out: TGI. An outline of the steps:
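RPMI 8226 cells (1 × 10^7) implanted s.c. in eight-week-old male nude mice. At mean tumor volume 200 mm3, mice randomized into four groups (n = 8). Caliper measurement every 3–4 days, volume L×W²/2. %TGI computed from treated versus control volume changes relative to time 0.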

In data set [15] the test system is Salmonella typhimurium. As to the kind of experiment: Mutagenicity in Salmonella typhimurium TA100 assessed as increase in number of revertant colonies at 3 to 3000 ug/plate in absence of S9 fraction by Ames test. Format: toxicity. To be noted: salmonella enterica subsp. enterica serovar typhimurium. An outline of the steps:
as §3

Data set [16] in a line: Apparent permeability from basolateral to apical side in human Caco2 cells at 10 uM after 2 hrs by LC-MS/MS analysis. The following applies: Caco-2. The class given is ADME, cell-based. In a few lines:
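Caco-2 cells seeded at 8.4 × 10^4 cells/cm2 on polycarbonate inserts for 21 days. For A→B, donor was apical (HBSS/MES pH 6.5, 10 µM compound) and receiver basolateral (HBSS/HEPES pH 7.4). For B→A, donor was basolateral (HBSS/HEPES pH 7.4, 10 µM) and receiver apical (HBSS/MES pH 6.5). Incubated at 37 °C for 2 h. Receiver sampled at 30, 60, 90 and 120 min, donor at 0 and 120 min.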

Data set [17] is described as follows: Intrinsic clearance in beagle dog hepatocytes at 10 uM by LC-MS/MS analysis. The class given is ADME, cell-based, Canis lupus familiaris, Hepatocyte. To be noted: read-out: CLH. In a few lines:
as §1

Data set [18] is described as follows: Half life in Sprague-Dawley rat hepatocytes at 10 uM by LC-MS/MS analysis. Format: ADME, cell-based, Hepatocyte. In a few lines:
as §2

Data set [19] relates to Mus musculus. The data set is described as follows: Toxicity in Balb/c mouse assessed as change in body weight at 50 to 200 mg/kg, ip administered once daily for 1 week measured for 1 week. The class given is organism-based. The following applies: in vivo, 168 h. An outline of the steps: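 Male 8-week balb/c mice, ten per dose, given compound ip once daily for 7 days at 50, 100 or 200 mg/kg, then monitored one week. Body weight recorded over 14 days. MTD = highest dose with no drug-related moribund state or death and weight loss under 20%.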

The subject of data set [20] is RPMI-8226. As to the kind of experiment: Cell cycle arrest in human RPMI8226 cells assessed as accumulation at S phase at 5 uM after 24 hrs in presence of bortezomib by propidium iodide staining based flow cytometry (reference value: 19.53%). Format: functional.

Take `O=C(NO)c1ccc(CNc2cccc3cccnc23)cc1`: the result in the data set on U-266 [1] was Active. Also, the CLint scaled at 10 µM in data set [2] amounted to 32.5 mL/min/kg; in data set [17] it was 39.6 mL/min/kg. In addition, the Activity is recorded as 84.18% in the data set on RPMI-8226 [3]; 52.88% in the data set with U-266 [4]; 15.19% in the data set on RPMI-8226 [5]; 31.53% in the data set on RPMI-8226 [6]; 45.29% with U-266 [7]; “Non-Toxic” in the data set with Mus musculus [8]. Besides, the Activity with U-266 [10] was 6.12%; in the data set with Salmonella typhimurium [11], “Non-Toxic”; in the data set on NCI-H929 it was 1.73%; in the data set on U-266 [12] it was 25.75%; in the data set with Salmonella typhimurium [15] it was “Non-Toxic”; in the data set with Mus musculus [19], “Non-Toxic”. Also, the Activity with RPMI-8226 [20] is given as 2.46%. Besides, the half-life at 10 µM was determined as 240 min in [9] and 55.8 min in data set [18]. Also, the remaining at 1 h, 10 µM in data set [13] stood at 70.6%. Further, in the data set with RPMI-8226 [14], the inhibition in vivo at 30 mg/kg came out at 60.4%. In addition, the Papp B→A at 2 h, 10 µM in data set [16] came to 20.1 ×10⁻⁶ cm/s.

Broadly, the half-life is how long it takes for the measured level to halve. Low values mean fast loss, high ones slow loss. Usually Papp B→A stands for the apparent permeability from the basolateral to the apical side of a cell layer.
